Laboratory results: ChEMBL document CHEMBL1765045, “Fine-tuning the selectivity of aldosterone synthase inhibitors: structure-activity and structure-selectivity insights from studies of heteroaryl substituted 1,2,5,6-tetrahydropyrrolo[3,2,1-ij]quinolin-4-one derivatives” (J Med Chem, 2011)

Assays:
[1] = target: T1, Cytochrome P450 11B2, mitochondrial (Homo sapiens, UniProt P19099); test: Inhibition of human CYP11B2 expressed in hamster V79 MZh cells assessed as conversion of [4-14C]-11-deoxycorticosterone substrate at 500 nM by HPTLC assay; format: cell-based; details: V79MZh
T1 sequence (P19099 whole entry): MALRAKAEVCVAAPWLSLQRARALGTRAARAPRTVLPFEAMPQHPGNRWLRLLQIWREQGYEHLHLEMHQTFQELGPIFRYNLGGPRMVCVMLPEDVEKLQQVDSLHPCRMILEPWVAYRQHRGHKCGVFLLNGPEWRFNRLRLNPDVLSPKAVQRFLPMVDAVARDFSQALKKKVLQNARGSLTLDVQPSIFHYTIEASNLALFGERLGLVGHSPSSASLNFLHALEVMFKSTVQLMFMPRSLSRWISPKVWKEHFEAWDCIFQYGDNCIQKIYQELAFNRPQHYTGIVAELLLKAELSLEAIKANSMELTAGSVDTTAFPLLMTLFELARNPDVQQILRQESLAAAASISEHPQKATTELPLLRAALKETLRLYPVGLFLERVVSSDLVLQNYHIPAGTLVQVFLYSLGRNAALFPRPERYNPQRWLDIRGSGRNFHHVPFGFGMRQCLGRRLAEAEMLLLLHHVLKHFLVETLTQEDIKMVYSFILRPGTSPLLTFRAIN
How it was run: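 V79 MZh cells expressing human CYP11B2 given [4-14C]-11-deoxycorticosterone, 100 nM, with inhibitor at a single 500 nM concentration. Ethyl acetate extraction, then HPTLC/phosphoimager readout of conversion. Percent inhibition is the mean of at least three experiments.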

CYP3A4 [2] = target: T2, CYP3A4 (Homo sapiens, UniProt P08684); test: Inhibition of human CYP3A4 expressed in baculovirus-infected insect microsomes at 10 uM; format: ADME, Microsome
T2 sequence (P08684 whole entry): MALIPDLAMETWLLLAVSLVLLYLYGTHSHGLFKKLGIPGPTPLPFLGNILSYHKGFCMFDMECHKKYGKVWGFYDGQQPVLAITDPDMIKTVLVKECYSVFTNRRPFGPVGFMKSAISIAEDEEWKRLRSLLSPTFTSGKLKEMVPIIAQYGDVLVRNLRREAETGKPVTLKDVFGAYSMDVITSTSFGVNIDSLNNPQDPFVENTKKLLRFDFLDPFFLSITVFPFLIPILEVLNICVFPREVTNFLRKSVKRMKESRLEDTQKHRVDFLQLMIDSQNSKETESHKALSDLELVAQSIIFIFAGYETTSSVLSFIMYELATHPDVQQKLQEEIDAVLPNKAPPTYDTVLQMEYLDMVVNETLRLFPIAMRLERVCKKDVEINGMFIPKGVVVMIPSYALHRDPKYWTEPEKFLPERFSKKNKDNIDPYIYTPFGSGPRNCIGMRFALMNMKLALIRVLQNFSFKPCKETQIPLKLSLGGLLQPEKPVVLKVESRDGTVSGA
How it was run: (§1)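 Recombinant human CYP1A2, 2B6, 2C9, 2C19, 2D6 or 3A4 in baculovirus-infected insect microsomes (Supersomes), run per manufacturer's protocol. Inhibitor at 1 and 10 μM; percent inhibition is the mean of two experiments.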

CYP3A4 [3] = target: T2, CYP3A4; test: Inhibition of human CYP3A4 expressed in baculovirus-infected insect microsomes at 1 uM; format: ADME, Microsome; how it was run: as §1
CYP2D6 [4] = target: T3, CYP2D6 (Homo sapiens, UniProt P10635); test: Inhibition of human CYP2D6 expressed in baculovirus-infected insect microsomes at 10 uM; format: ADME, Microsome; how it was run: as §1
T3 sequence (P10635 whole entry): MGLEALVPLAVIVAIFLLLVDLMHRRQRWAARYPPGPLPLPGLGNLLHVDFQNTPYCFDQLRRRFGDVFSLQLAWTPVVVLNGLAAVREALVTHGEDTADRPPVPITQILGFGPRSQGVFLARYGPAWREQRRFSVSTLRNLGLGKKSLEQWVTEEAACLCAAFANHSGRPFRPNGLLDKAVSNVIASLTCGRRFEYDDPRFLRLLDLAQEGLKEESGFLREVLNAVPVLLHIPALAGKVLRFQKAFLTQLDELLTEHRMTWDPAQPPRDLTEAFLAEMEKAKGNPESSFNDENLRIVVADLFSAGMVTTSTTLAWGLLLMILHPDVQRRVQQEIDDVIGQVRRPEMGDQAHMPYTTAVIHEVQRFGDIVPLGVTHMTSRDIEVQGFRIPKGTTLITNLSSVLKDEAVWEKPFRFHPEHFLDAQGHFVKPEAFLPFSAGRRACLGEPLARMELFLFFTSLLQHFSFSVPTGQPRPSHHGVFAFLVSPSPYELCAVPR

CYP2D6 [5] = target: T3, CYP2D6; test: Inhibition of human CYP2D6 expressed in baculovirus-infected insect microsomes at 1 uM; format: ADME, Microsome; how it was run: as §1
CYP2C19 [6] = target: T4, CYP2C19 (Homo sapiens, UniProt P33261); test: Inhibition of human CYP2C19 expressed in baculovirus-infected insect microsomes at 10 uM; format: ADME, Microsome; how it was run: as §1
T4 sequence (P33261 whole entry): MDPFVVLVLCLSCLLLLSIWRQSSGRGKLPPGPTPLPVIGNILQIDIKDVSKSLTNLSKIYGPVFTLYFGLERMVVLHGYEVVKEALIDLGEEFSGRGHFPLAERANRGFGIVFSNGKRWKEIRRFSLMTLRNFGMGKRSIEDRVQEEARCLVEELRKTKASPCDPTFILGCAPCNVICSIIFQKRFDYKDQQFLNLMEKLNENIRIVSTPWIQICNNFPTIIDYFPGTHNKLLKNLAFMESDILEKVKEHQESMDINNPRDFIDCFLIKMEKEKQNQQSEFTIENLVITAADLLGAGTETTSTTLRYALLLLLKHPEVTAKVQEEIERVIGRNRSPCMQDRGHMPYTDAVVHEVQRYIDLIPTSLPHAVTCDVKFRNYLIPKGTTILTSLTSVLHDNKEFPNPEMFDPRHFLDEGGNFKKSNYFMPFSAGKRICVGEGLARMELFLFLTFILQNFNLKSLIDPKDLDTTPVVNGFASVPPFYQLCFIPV

CYP2C19 [7] = target: T4, CYP2C19; test: Inhibition of human CYP2C19 expressed in baculovirus-infected insect microsomes at 1 uM; format: ADME, Microsome; how it was run: as §1
CYP2C9 = CYP2C9 (Homo sapiens, UniProt P11712); test: Inhibition of human CYP2C9 expressed in baculovirus-infected insect microsomes at 10 uM; format: ADME, Microsome; how it was run: as §1
CYP2C9, sequence (P11712 whole entry): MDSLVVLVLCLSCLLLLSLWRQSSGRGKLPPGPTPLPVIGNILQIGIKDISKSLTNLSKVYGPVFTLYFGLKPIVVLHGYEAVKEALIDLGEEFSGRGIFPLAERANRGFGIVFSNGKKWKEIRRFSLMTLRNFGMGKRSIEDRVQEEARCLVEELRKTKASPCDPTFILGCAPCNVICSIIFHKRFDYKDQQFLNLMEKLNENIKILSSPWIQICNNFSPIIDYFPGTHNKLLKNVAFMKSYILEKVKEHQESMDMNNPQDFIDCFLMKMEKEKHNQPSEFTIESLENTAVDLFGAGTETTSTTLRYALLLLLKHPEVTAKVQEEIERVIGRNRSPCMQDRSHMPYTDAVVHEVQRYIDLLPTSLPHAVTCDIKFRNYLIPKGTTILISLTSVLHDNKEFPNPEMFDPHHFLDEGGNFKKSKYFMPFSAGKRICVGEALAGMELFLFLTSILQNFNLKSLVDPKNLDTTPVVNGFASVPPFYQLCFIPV

CYP2B6 [8] = target: T5, CYP2B6 (Homo sapiens, UniProt P20813); test: Inhibition of human CYP2B6 expressed in baculovirus-infected insect microsomes at 10 uM; format: ADME, Microsome; how it was run: as §1
T5 sequence (P20813 whole entry): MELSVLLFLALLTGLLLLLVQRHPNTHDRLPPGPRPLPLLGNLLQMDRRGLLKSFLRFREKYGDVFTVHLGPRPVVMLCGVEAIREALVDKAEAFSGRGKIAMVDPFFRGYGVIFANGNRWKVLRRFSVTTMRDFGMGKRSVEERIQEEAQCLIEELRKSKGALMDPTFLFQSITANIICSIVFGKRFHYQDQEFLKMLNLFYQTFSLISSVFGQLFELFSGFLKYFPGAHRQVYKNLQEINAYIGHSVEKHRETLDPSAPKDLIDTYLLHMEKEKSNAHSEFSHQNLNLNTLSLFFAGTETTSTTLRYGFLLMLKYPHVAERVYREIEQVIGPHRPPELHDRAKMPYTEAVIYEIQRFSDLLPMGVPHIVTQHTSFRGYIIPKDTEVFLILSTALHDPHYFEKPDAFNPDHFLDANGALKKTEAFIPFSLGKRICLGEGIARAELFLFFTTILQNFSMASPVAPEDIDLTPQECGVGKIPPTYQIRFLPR

CYP2B6 [9] = target: T5, CYP2B6; test: Inhibition of human CYP2B6 expressed in baculovirus-infected insect microsomes at 1 uM; format: ADME, Microsome; how it was run: as §1
CYP1A2 = target: T6, CYP1A2 (Homo sapiens, UniProt P05177); test: Inhibition of human CYP1A2 expressed in baculovirus-infected insect microsomes at 10 uM; format: ADME, Microsome; how it was run: as §1
T6 sequence (P05177 whole entry): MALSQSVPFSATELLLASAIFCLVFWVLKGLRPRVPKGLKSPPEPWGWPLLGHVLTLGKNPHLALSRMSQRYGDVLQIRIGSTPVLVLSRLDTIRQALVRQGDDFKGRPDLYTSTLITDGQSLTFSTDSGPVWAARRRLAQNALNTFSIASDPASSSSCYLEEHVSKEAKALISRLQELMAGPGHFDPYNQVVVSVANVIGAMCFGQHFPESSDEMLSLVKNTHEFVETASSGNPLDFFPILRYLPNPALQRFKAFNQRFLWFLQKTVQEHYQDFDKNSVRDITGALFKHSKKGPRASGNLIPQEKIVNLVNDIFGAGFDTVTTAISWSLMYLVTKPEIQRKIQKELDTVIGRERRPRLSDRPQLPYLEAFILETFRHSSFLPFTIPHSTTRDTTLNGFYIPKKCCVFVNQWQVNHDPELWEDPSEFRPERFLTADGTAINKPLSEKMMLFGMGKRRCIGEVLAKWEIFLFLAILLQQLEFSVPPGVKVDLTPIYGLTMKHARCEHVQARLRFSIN

CYP17 = target: T7, CYP17 (Homo sapiens, UniProt P05093); test: Inhibition of human CYP17 expressed in Escherichia coli using progesterone substrate at 2 uM; details: recombinant human CYP17 expressed in Escherichia coli, probe progesterone
T7 sequence (P05093 whole entry): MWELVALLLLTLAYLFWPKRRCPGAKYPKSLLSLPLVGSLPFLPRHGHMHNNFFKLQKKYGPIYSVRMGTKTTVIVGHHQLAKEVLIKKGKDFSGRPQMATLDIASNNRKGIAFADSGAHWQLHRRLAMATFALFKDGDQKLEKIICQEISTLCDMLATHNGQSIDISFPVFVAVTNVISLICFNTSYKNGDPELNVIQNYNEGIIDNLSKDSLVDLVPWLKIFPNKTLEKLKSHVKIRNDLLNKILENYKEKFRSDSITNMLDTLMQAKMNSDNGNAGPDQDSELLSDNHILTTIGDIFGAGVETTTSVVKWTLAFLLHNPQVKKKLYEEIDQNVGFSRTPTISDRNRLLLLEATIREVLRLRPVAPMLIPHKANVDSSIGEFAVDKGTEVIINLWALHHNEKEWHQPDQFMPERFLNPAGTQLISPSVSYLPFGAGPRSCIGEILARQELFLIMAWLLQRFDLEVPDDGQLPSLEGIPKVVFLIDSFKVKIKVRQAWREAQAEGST
How it was run: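 50000g sediment of E. coli homogenate recombinantly expressing human CYP17. Progesterone substrate at 25 μM, inhibitor tested at 2 μM.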

SMILES | inhibition at 0.5 µM [1] [%] | inhibition at 10 µM (CYP3A4 [2]) [%] | inhibition at 1 µM (CYP3A4 [3]) [%] | inhibition at 10 µM (CYP2D6 [4]) [%] | inhibition at 1 µM (CYP2D6 [5]) [%] | inhibition at 10 µM (CYP2C19 [6]) [%] | inhibition at 1 µM (CYP2C19 [7]) [%] | inhibition at 10 µM (CYP2C9) [%] | inhibition at 10 µM (CYP2B6 [8]) [%] | inhibition at 1 µM (CYP2B6 [9]) [%] | inhibition at 10 µM (CYP1A2) [%] | inhibition at 2 µM (CYP17) [%]
O=C1CCc2cc(-c3cccnc3)cc3c2N1CC3 | 90 | < 5 | < 5 | < 5 | < 5 | < 5 | < 5 | 41 | < 5 | < 5 | 43 | 6
O=C1CCc2cc(-c3cccnc3)cc3c2N1CCC3 | 95 | 21 | 6 |  |  | 44 | 8 | 40 | 36 | 27 | 83 | 6
O=C1CCc2cc(-c3cncc(-c4cccc(F)c4)c3)cc3c2N1CC3 | 97 | 43 | 37 | 9 | < 5 | 21 |  | 79 | 13 | < 5 | 38 | 7
COc1cncc(-c2cc3c4c(c2)CCN4C(=O)CC3)c1 | 98 | 19 | 14 | 13 | 9 | 30 | 7 | 42 | 8 | < 5 | 72 | < 5
